{
  "source": "paper PMC10237409",
  "about": "(Neuro-Oncology, 2022)",
  "key": {"glioblastoma": {"tested_on": "glioblastoma", "details": "cited from earlier work"}, "orthotopic glioblastoma": {"tested_on": "orthotopic glioblastoma", "details": "cited from earlier work"}, "[1]": {"type": "in vivo, human", "procedure,_shortened": "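Patients took 30 mg/day orally on days 1–4, with salvage resection planned 6–24 h after the day 4 dose. Resected tumour (contrast-enhancing and non-enhancing where possible), CSF and time-matched plasma were collected during surgery. Results were summarised as geometric means. Free tissue concentration and unbound partition coefficient were estimated from plasma protein binding and tissue binding.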"}, "[2]": {"assay": "Safety: treatment-related adverse events", "type": "in vivo, human", "procedure,_shortened": "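AEs were coded with MedDRA 24.0 and graded by NCI CTCAE 5.0. They were reported separately for the preoperative period (30 mg/day days 1–4, until maintenance start) and for postoperative maintenance (45 mg/day 4 days on/24 days off per 28-day cycle, onward). Maintenance continued until progression, unacceptable toxicity or consent withdrawal.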"}, "[3]": {"tested_on": "advanced cancers, including high-grade gliomas", "details": "45 mg/day 4 days on/24 days off per 28-day cycle; cited from earlier work"}, "HEXIM1 mRNA": {"tested_on": "HEXIM1 mRNA", "assay": "HEXIM1 mRNA in whole blood", "type": "in vivo, human", "details": "72–96 h after the first preoperative dose, 30 mg/day", "procedure,_shortened": "(§1)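 Patients took 30 mg/day orally on days 1–4 before salvage resection. Blood samples for pharmacodynamics were drawn at multiple time points through cycle 1 and at surgery. CCR1 and HEXIM1 expression in blood was measured by RNA-Seq.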"}, "CCR1 mRNA": {"tested_on": "CCR1 mRNA", "assay": "CCR1 mRNA in whole blood", "type": "in vivo, human", "details": "after the fourth preoperative dose, 30 mg/day; mean (SD ± 28.5)", "procedure,_shortened": "as §1"}, "[4]": {"type": "in vivo", "details": "human, plasma, oral, 30 mg/day; for AUC(0-t): GM AUC0-24, plasma; for Cmax: GM Cmax; for Tmax: Median tmax (range)", "procedure,_shortened": "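Patients took 30 mg/day orally on days 1–4 before resection. Plasma was sampled at multiple time points through cycle 1 and at surgery, then assayed by LC-MS/MS (High Assay Range). Cmax, tmax, AUC and t½ came from non-compartmental analysis and were summarised as geometric means.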"}, "[5]": {"details": "stated without reference; cited from earlier work"}, "[6]": {"details": "postoperative maintenance 45 mg/day 4 days on/24 days off, n = 16"}, "[7]": {"details": "preoperative 30 mg/day days 1–4, n = 20"}},
  "note": "Like-named read-outs stand apart in the source and are kept apart here.",
  "data": [
    {"compound": "Cc1sc2c(c1C)C(c1ccc(Cl)cc1)=N[C@@H](CC(=O)Nc1ccc(O)cc1)c1nnc(C)n1-2", "note": "[OTX015]", "values": [
      {"measurement": "Clinical efficacy (study outcome)", "setting": "glioblastoma", "value": "lack of efficacy"},
      {"measurement": "Antitumor activity", "setting": "orthotopic glioblastoma", "value": "showed antitumor activity"},
      {"measurement": "Penetration of brain tumor tissue", "setting": "orthotopic glioblastoma; markedly lower concentrations in peritumoral and distant brain tissue", "value": "high penetration of brain tumor tissue"}
    ]},
    {"compound": "Cn1cc(-c2cc(S(C)(=O)=O)ccc2OCC2CC2)c2ccccc2c1=O", "note": "[Trotabresib]", "values": [
      {"measurement": "Plasma concentration at the time of surgery, GM (% GCV)", "setting": "[1]; after 30 mg/day days 1–4, n = 19", "value": 1.02, "unit": "µM"},
      {"measurement": "GM free (tissue binding-corrected) trotabresib concentration in brain tissue", "setting": "[1]; calculated, n = 20, GM (% GCV)", "value": 0.028, "unit": "µM"},
      {"measurement": "CSF concentration, GM (% GCV)", "setting": "[1]; n = 13", "value": 0.14, "unit": "µM"},
      {"measurement": "Brain tumor tissue concentration, GM (% GCV)", "setting": "[1]; resected tissue after 30 mg/day days 1–4, n = 20", "value": 0.74, "unit": "µM"},
      {"measurement": "Serious TRAEs", "setting": "[2]; overall study", "value": "No serious TRAEs"},
      {"measurement": "Treatment discontinuation due to AEs", "setting": "[2]; overall study", "value": "No patients discontinued treatment due to AEs"},
      {"measurement": "Any TRAE, any grade, patients", "setting": "[2]; [6]", "value": 100, "unit": "%"},
      {"measurement": "Asthenia, grade 3/4 TRAE, number of patients", "setting": "[2]; [6]", "value": 1, "unit": "patient"},
      {"measurement": "Thrombocytopenia, grade 3/4 TRAE, number of patients", "setting": "[2]; [6]", "value": 5, "unit": "patients"},
      {"measurement": "Dose reduction due to thrombocytopenia, number of patients", "setting": "[2]; postoperative treatment period, 45 mg/day", "value": 1, "unit": "patient"},
      {"measurement": "Dose interruptions due to AEs, number of patients", "setting": "[2]; postoperative treatment period, 45 mg/day, thrombocytopenia in 2, pancreatitis in 1", "value": 3, "unit": "patients"},
      {"measurement": "Surgery delayed or canceled due to an AE", "setting": "[2]; preoperative 30 mg/day days 1–4", "value": "No patients"},
      {"measurement": "ALT increased, grade 3/4 TRAE, number of patients", "setting": "[2]; [7]", "value": 1, "unit": "patient"},
      {"measurement": "Any TRAE, any grade, patients", "setting": "[2]; [7]", "value": 60, "unit": "%"},
      {"measurement": "Any TRAE, grade 3/4, patients", "setting": "[2]; [7]", "value": 10, "unit": "%"},
      {"measurement": "Lymphopenia, grade 3/4 TRAE, number of patients", "setting": "[2]; [7]", "value": 1, "unit": "patient"},
      {"measurement": "Thrombocytopenia, grade 1/2, patients", "setting": "[2]; [7]", "value": 25, "unit": "%"},
      {"measurement": "Prolonged progression-free survival (PFS) in some patients", "setting": "[3]", "value": "up to 3 years"},
      {"measurement": "Blood levels of HEXIM1 mRNA versus baseline", "setting": "HEXIM1 mRNA", "value": "increased from baseline in all patients"},
      {"measurement": "Blood levels of CCR1 mRNA, % of baseline levels", "setting": "CCR1 mRNA", "value": 45.8, "unit": "%"},
      {"measurement": "half-life", "setting": "[4]", "value": 46, "unit": "h"},
      {"measurement": "AUC(0-t)", "setting": "[4]; cycle 1 day 1, GM (% GCV)", "value": 5.08, "unit": "µg·h/mL"},
      {"measurement": "AUC(0-t)", "setting": "[4]; cycle 1 day 4, GM (% GCV)", "value": 11.2, "unit": "µg·h/mL"},
      {"measurement": "Cmax", "setting": "[4]; cycle 1 day 1, GM (% GCV)", "value": 0.392, "unit": "µg/mL"},
      {"measurement": "Cmax", "setting": "[4]; cycle 1 day 4, GM (% GCV)", "value": 0.72, "unit": "µg/mL"},
      {"measurement": "Tmax", "setting": "[4]; cycle 1 day 1", "value": 1.5, "unit": "h"},
      {"measurement": "Tmax", "setting": "[4]; cycle 1 day 4", "value": 1.9, "unit": "h"},
      {"measurement": "Lipophilicity", "setting": "[5]", "value": "high lipophilicity"}
    ]}
  ]
}
